# Tests used:
# [1] = biological target: Estrogen receptor beta (Homo sapiens) (UniProt Q92731); assay: In vitro displacement of 0.5 nM [3H]E2 from human Estrogen receptor beta at 10 uM
# HUVEC [2] = assay: In vitro inhibition of primary human umbilical vein endothelial cell (HUVEC) proliferation at 10 uM; assay type: functional; details: values are per cent of control
# Summary of the method: (§1)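 bFGF-stimulated HUVEC proliferation; cells incubated with bFGF alone or with increasing compound concentrations. Cell counts remaining normalized: maximal bFGF response = 100%, wells without bFGF (starved) = 0%. Mean ± SEM, n = 11 or n = 5 depending on experiment.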
# HUVEC [3] = assay: In vitro inhibition of primary human umbilical vein endothelial cell (HUVEC) proliferation at 3 uM; assay type: functional; details: values are per cent of control; summary of the method: as §1
# HUVEC [4] = assay: IIn vitro inhibition of primary human umbilical vein endothelial cell (HUVEC) proliferation at 0.1 uM; assay type: functional; details: values are per cent of control; summary of the method: as §1
# HUVEC [5] = assay: In vitro inhibition of primary human umbilical vein endothelial cell (HUVEC) proliferation at 0.01 uM; assay type: functional; details: values are per cent of control; summary of the method: as §1
# HUVEC [6] = assay: In vitro inhibition of primary human umbilical vein endothelial cell (HUVEC) proliferation at 1 uM; assay type: functional; details: values are per cent of control; summary of the method: as §1
# Sequence of Estrogen receptor beta (Homo sapiens) (Q92731 whole entry): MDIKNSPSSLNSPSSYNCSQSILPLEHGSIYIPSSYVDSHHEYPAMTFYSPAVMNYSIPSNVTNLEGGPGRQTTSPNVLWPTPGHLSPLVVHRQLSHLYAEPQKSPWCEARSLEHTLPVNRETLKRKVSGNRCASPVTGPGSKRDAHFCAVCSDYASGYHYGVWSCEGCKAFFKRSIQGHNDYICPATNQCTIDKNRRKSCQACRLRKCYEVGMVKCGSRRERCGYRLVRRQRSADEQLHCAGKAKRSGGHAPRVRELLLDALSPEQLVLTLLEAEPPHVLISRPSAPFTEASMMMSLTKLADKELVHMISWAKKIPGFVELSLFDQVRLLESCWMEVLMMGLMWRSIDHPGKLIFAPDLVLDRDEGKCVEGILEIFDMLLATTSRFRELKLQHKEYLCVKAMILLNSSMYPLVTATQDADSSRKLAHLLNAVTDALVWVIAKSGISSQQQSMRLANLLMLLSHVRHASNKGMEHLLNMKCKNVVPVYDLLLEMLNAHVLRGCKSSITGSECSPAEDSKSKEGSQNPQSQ
Binding [1],SMILES,"growth, % of control at 10 µM (HUVEC [2])","growth, % of control at 3 µM (HUVEC [3])","growth, % of control at 0.1 µM (HUVEC [4])","growth, % of control at 0.01 µM (HUVEC [5])","growth, % of control at 1 µM (HUVEC [6])"
100%,COc1ccc2c(c1)oc(=O)c1cc(C(C)=O)ccc12,25%,30%,90%,100%,85%
90%,COc1cc2c(cc1O)oc(=O)c1cc(C(C)=O)ccc12,10%,60%,100%,90%,85%

SMILES,Binding [1],"growth, % of control at 10 µM (HUVEC [2])","growth, % of control at 3 µM (HUVEC [3])","growth, % of control at 0.1 µM (HUVEC [4])","growth, % of control at 0.01 µM (HUVEC [5])","growth, % of control at 1 µM (HUVEC [6])"
COc1cc2c(cc1O)CC[C@@H]1[C@@H]2CC[C@]2(C)[C@@H](O)CC[C@@H]12 [2-METHOXYESTRADIOL],25%,,25%,100%,100%,60%

# From ChEMBL document CHEMBL1136750, “Synthesis and evaluation of a novel nonsteroidal-specific endothelial cell proliferation inhibitor” (2003)
